Reference: ChEMBL document CHEMBL1153925, “Synthesis, characterization and biological activity of ring-substituted 6-benzylamino-9-tetrahydropyran-2-yl and 9-tetrahydrofuran-2-ylpurine derivatives” (Bioorg Med Chem, 2009)

Legend:
[1] = Stability assessed as free base release at pH 6 after 24 hr by HPLC-PDA method; type: physicochemical; conditions: pH 6, 24 h
How it was run: (§1)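 10^-2 M methanol solution diluted to 10^-4 M in McIlvaine buffer at pH 3, 4, 5, 6 or 7, then incubated at 25 °C. Direct injection onto reversed-phase C18 after 1 h and again after 24 h. Methanol/15 mM formic acid (pH 4, ammonium) gradient at 0.3 mL/min, PDA at 270 nm. Parent and released free base (m-topolin) reported as peak area %.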

[2] = Stability assessed as compound peak area at pH 5 after 1 hr by HPLC-PDA method; type: physicochemical; conditions: read-out: Stability; how it was run: as §1
[3] = Stability assessed as free base release at pH 5 after 24 hr by HPLC-PDA method; type: physicochemical; conditions: pH 5, 24 h; how it was run: as §1
[4] = Stability assessed as free base release at pH 4 after 1 hr by HPLC-PDA method; type: physicochemical; conditions: pH 4, 1 h; how it was run: as §1
[5] = Stability assessed as free base release at pH 7 after 24 hr by HPLC-PDA method; type: physicochemical; conditions: pH 7, 24 h; how it was run: as §1
[6] = Stability assessed as free base release at pH 3 after 24 hr by HPLC-PDA method; type: physicochemical; conditions: pH 3, 24 h; how it was run: as §1
[7] = Stability assessed as compound peak area at pH 3 after 24 hrs by HPLC-PDA method; type: physicochemical; conditions: read-out: Stability; how it was run: as §1
[8] = Stability assessed as free base release at pH 3 after 1 hr by HPLC-PDA method; type: physicochemical; conditions: pH 3, 1 h; how it was run: as §1
[9] = Stability assessed as compound peak area at pH 4 after 1 hr by HPLC-PDA method; type: physicochemical; conditions: read-out: Stability; how it was run: as §1
[10] = tested on: K562; assay: Cytotoxicity against human K562 cells after 72 hrs by Calcein AM assay; type: ADME, cell-based; conditions: K562, 72 h
[11] = tested on: Triticum aestivum; assay: Cytokinin activity in wheat leaf assessed as stimulation of retention of chlorophyll in excised leaves at 0.1 mM relative to 6-benzylaminopurine; type: functional
[12] = Stability assessed as free base release at pH 5 after 1 hr by HPLC-PDA method; type: physicochemical; conditions: pH 5, 1 h; how it was run: as §1
[13] = Stability assessed as compound peak area at pH 6 after 24 hrs by HPLC-PDA method; type: physicochemical; conditions: read-out: Stability; how it was run: as §1
[14] = Stability assessed as free base release at pH 4 after 24 hr by HPLC-PDA method; type: physicochemical; conditions: pH 4, 24 h; how it was run: as §1
[15] = Stability assessed as compound peak area at pH 7 after 24 hrs by HPLC-PDA method; type: physicochemical; conditions: read-out: Stability; how it was run: as §1
[16] = tested on: Nicotiana tabacum; assay: Cytokinin activity in tobacco callus assessed as stimulation of callus growth at 1 uM relative to 6-benzylaminopurine; type: functional
[17] = Stability assessed as compound peak area at pH 6 after 1 hr by HPLC-PDA method; type: physicochemical; conditions: read-out: Stability; how it was run: as §1
[18] = tested on: Amaranthus; assay: Cytokinin activity in cotyledons assessed as dark induction of betacyanin synthesis at 100 uM relative to 6-benzylaminopurine; type: functional
[19] = Stability assessed as free base release at pH 6 after 1 hr by HPLC-PDA method; type: physicochemical; conditions: pH 6, 1 h; how it was run: as §1
[20] = Stability assessed as compound peak area at pH 3 after 1 hr by HPLC-PDA method; type: physicochemical; conditions: read-out: Stability; how it was run: as §1
[21] = tested on: MCF7; assay: Cytotoxicity against human MCF7 cells after 72 hrs by Calcein AM assay; type: ADME, cell-based; conditions: MCF7, 72 h
[22] = Stability assessed as compound peak area at pH 5 after 24 hrs by HPLC-PDA method; type: physicochemical; conditions: read-out: Stability; how it was run: as §1
[23] = Stability assessed as compound peak area at pH 4 after 24 hrs by HPLC-PDA method; type: physicochemical; conditions: read-out: Stability; how it was run: as §1
[24] = tested on: BJ; assay: Cytotoxicity against human BJ cells after 72 hrs by MTT assay; type: ADME, cell-based
[25] = Stability assessed as compound peak area at pH 7 after 1 hr by HPLC-PDA method; type: physicochemical; conditions: read-out: Stability; how it was run: as §1
[26] = Stability assessed as free base release at pH 7 after 1 hr by HPLC-PDA method; type: physicochemical; conditions: pH 7, 1 h; how it was run: as §1

Activity [1]: 0.7% | remaining at 1 h [2]: 99.5% | Activity [3]: 0.8% | Activity [4]: 0.5% | Activity [5]: 0.2% | Activity [6]: 60.4% | remaining at 24 h [7]: 39.6% | Activity [8]: 1.2% | remaining at 1 h [9]: 99.5% | Activity [12]: 0.5% | remaining at 24 h [13]: 99.3% | Activity [14]: 6.1% | remaining at 24 h [15]: 99.8% | remaining at 1 h [17]: 99.8% | Activity [19]: 0.2% | remaining at 1 h [20]: 98.8% | remaining at 24 h [22]: 99.2% | remaining at 24 h [23]: 93.9% | remaining at 1 h [25]: 99.9% | Activity [26]: 0.1%
SMILES: Oc1cccc(CNc2ncnc3c2ncn3C2CCCCO2)c1 (stereo unspecified)
IC50 [10]: 81 µM | Activity [11]: 140% | Activity [16]: 95% | Activity [18]: 100% | IC50 [21]: > 100 µM | IC50 [24]: > 100 µM
